According to ChEMBL document CHEMBL4052804, “Design and synthesis of piperazine acetate podophyllotoxin ester derivatives targeting tubulin depolymerization as new anticancer agents” (Bioorg Med Chem Lett, 2017):

Columns and labels:
MCF7 [1] = assay: Cell cycle arrest in human MCF7 cells assessed as accumulation at S phase at 0.9 uM after 12 hrs by propidium iodide staining based flow cytometric method (reference value: 27.63 to 32.34%); type: functional
MCF7 [2] = assay: Cytotoxicity against human MCF7 cells after 24 hrs by MTT assay; type: functional, cell-based; conditions: MCF7, 24 h
Procedure, shortened: (§1)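 In vitro antiproliferative screen by MTT assay against human MCF-7 breast, HeLa cervical, A549 lung adenocarcinoma and HepG-2 hepatoma cells. Output is the IC50.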

MCF7 [3] = assay: Cell cycle arrest in human MCF7 cells assessed as accumulation at S phase at 0.6 uM after 16 hrs by propidium iodide staining based flow cytometric method (reference value: 29.55 to 32.22%); type: functional
MCF7 [4] = assay: Cell cycle arrest in human MCF7 cells assessed as accumulation at G2/M phase at 0.6 uM after 12 hrs by propidium iodide staining based flow cytometric method (reference value: 5.43 to 13.68%); type: functional
MCF7 [5] = assay: Cell cycle arrest in human MCF7 cells assessed as accumulation at S phase at 0.6 uM after 8 hrs by propidium iodide staining based flow cytometric method (reference value: 29.55 to 32.22%); type: functional
MCF7 [6] = assay: Induction of apoptosis in human MCF7 cells assessed as viable cells at 12 uM after 24 hrs by Annexin-V-FITC/propidium iodide staining based flow cytometric method (reference value: 91.6 to 92.7%); type: functional; conditions: MCF7, 24 h, read-out: Activity
MCF7 [7] = assay: Cell cycle arrest in human MCF7 cells assessed as accumulation at G1 phase at 0.6 uM after 12 hrs by propidium iodide staining based flow cytometric method (reference value: 58.69 to 62.23%); type: functional
MCF7 [8] = assay: Cell cycle arrest in human MCF7 cells assessed as accumulation at G1 phase at 0.6 uM after 8 hrs by propidium iodide staining based flow cytometric method (reference value: 60.19 to 60.87%); type: functional
MCF7 [9] = assay: Induction of apoptosis in human MCF7 cells assessed as early apoptotic cells at 2 uM after 24 hrs by Annexin-V-FITC/propidium iodide staining based flow cytometric method (reference value: 2.36 to 2.86%); type: functional
A549 = assay: Cytotoxicity against human A549 cells after 24 hrs by MTT assay; type: functional, cell-based; conditions: A549, 24 h; procedure, shortened: as §1
HeLa = assay: Cytotoxicity against human HeLa cells after 24 hrs by MTT assay; type: functional, cell-based; procedure, shortened: as §1
MCF7 [10] = assay: Cell cycle arrest in human MCF7 cells assessed as accumulation at G1 phase at 0.6 uM after 16 hrs by propidium iodide staining based flow cytometric method (reference value: 60.19 to 60.87%); type: functional
MCF7 [11] = assay: Induction of apoptosis in human MCF7 cells assessed as necrotic cells at 12 uM after 24 hrs by Annexin-V-FITC/propidium iodide staining based flow cytometric method (reference value: 2.35 to 2.49%); type: functional
MCF7 [12] = assay: Cell cycle arrest in human MCF7 cells assessed as accumulation at G1 phase at 0.6 uM after 4 hrs by propidium iodide staining based flow cytometric method (reference value: 60.19 to 60.87%); type: functional
MCF7 [13] = assay: Induction of apoptosis in human MCF7 cells assessed as viable cells at 4 uM after 24 hrs by Annexin-V-FITC/propidium iodide staining based flow cytometric method (reference value: 91.6 to 92.7%); type: functional; conditions: MCF7, 24 h, read-out: Activity
MCF7 [14] = assay: Cell cycle arrest in human MCF7 cells assessed as accumulation at G2/M phase at 0.6 uM after 8 hrs by propidium iodide staining based flow cytometric method (reference value: 7.59 to 9.58%); type: functional
MCF7 [15] = assay: Induction of apoptosis in human MCF7 cells assessed as necrotic cells at 8 uM after 24 hrs by Annexin-V-FITC/propidium iodide staining based flow cytometric method (reference value: 2.35 to 2.49%); type: functional
MCF7 [16] = assay: Induction of apoptosis in human MCF7 cells assessed as early apoptotic cells at 12 uM after 24 hrs by Annexin-V-FITC/propidium iodide staining based flow cytometric method (reference value: 2.36 to 2.86%); type: functional
MCF7 [17] = assay: Cell cycle arrest in human MCF7 cells assessed as accumulation at G2/M phase at 0.6 uM after 16 hrs by propidium iodide staining based flow cytometric method (reference value: 7.59 to 9.58%); type: functional
MCF7 [18] = assay: Induction of apoptosis in human MCF7 cells assessed as necrotic cells at 4 uM after 24 hrs by Annexin-V-FITC/propidium iodide staining based flow cytometric method (reference value: 2.35 to 2.49%); type: functional
MCF7 [19] = assay: Cell cycle arrest in human MCF7 cells assessed as accumulation at G1 phase at 0.9 uM after 12 hrs by propidium iodide staining based flow cytometric method (reference value: 58.69 to 62.23%); type: functional
MCF7 [20] = assay: Cell cycle arrest in human MCF7 cells assessed as accumulation at G2/M phase at 0.3 uM after 12 hrs by propidium iodide staining based flow cytometric method (reference value: 5.43 to 13.68%); type: functional
MCF7 [21] = assay: Induction of apoptosis in human MCF7 cells assessed as late apoptotic cells at 2 uM after 24 hrs by Annexin-V-FITC/propidium iodide staining based flow cytometric method (reference value: 2 to 3.7%); type: functional
MCF7 [22] = assay: Induction of apoptosis in human MCF7 cells assessed as late apoptotic cells at 4 uM after 24 hrs by Annexin-V-FITC/propidium iodide staining based flow cytometric method (reference value: 2 to 3.7%); type: functional
MCF7 [23] = assay: Induction of apoptosis in human MCF7 cells assessed as late apoptotic cells at 8 uM after 24 hrs by Annexin-V-FITC/propidium iodide staining based flow cytometric method (reference value: 2 to 3.7%); type: functional
MCF7 [24] = assay: Induction of apoptosis in human MCF7 cells assessed as viable cells at 8 uM after 24 hrs by Annexin-V-FITC/propidium iodide staining based flow cytometric method (reference value: 91.6 to 92.7%); type: functional; conditions: MCF7, 24 h, read-out: Activity
MCF7 [25] = assay: Induction of apoptosis in human MCF7 cells assessed as early apoptotic cells at 4 uM after 24 hrs by Annexin-V-FITC/propidium iodide staining based flow cytometric method (reference value: 2.36 to 2.86%); type: functional
HepG2 = assay: Cytotoxicity against human HepG2 cells after 24 hrs by MTT assay; type: functional, cell-based; conditions: HepG2, 24 h; procedure, shortened: as §1
MCF7 [26] = assay: Cell cycle arrest in human MCF7 cells assessed as accumulation at G1 phase at 0.3 uM after 12 hrs by propidium iodide staining based flow cytometric method (reference value: 58.69 to 62.23%); type: functional
MCF7 [27] = assay: Induction of apoptosis in human MCF7 cells assessed as necrotic cells at 2 uM after 24 hrs by Annexin-V-FITC/propidium iodide staining based flow cytometric method (reference value: 2.35 to 2.49%); type: functional
MCF7 [28] = assay: Cell cycle arrest in human MCF7 cells assessed as accumulation at S phase at 0.3 uM after 12 hrs by propidium iodide staining based flow cytometric method (reference value: 27.63 to 32.34%); type: functional
L02 = assay: Cytotoxicity against human L02 cells after 24 hrs by MTT assay; type: cell-based; conditions: L02, 24 h
Procedure, shortened: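 Normal human liver L02 cells were tested at multiple concentrations in an MTT assay. Output is the median cytotoxic concentration (CC50).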

MCF7 [29] = assay: Cell cycle arrest in human MCF7 cells assessed as accumulation at S phase at 0.6 uM after 4 hrs by propidium iodide staining based flow cytometric method (reference value: 29.55 to 32.22%); type: functional
MCF7 [30] = assay: Induction of apoptosis in human MCF7 cells assessed as late apoptotic cells at 12 uM after 24 hrs by Annexin-V-FITC/propidium iodide staining based flow cytometric method (reference value: 2 to 3.7%); type: functional
MCF7 [31] = assay: Induction of apoptosis in human MCF7 cells assessed as viable cells at 2 uM after 24 hrs by Annexin-V-FITC/propidium iodide staining based flow cytometric method (reference value: 91.6 to 92.7%); type: functional; conditions: MCF7, 24 h, read-out: Activity
MCF7 [32] = assay: Induction of apoptosis in human MCF7 cells assessed as early apoptotic cells at 8 uM after 24 hrs by Annexin-V-FITC/propidium iodide staining based flow cytometric method (reference value: 2.36 to 2.86%); type: functional
MCF7 [33] = assay: Cell cycle arrest in human MCF7 cells assessed as accumulation at S phase at 0.6 uM after 12 hrs by propidium iodide staining based flow cytometric method (reference value: 27.63 to 32.34%); type: functional
MCF7 [34] = assay: Cell cycle arrest in human MCF7 cells assessed as accumulation at G2/M phase at 0.6 uM after 4 hrs by propidium iodide staining based flow cytometric method (reference value: 7.59 to 9.58%); type: functional
MCF7 [35] = assay: Cell cycle arrest in human MCF7 cells assessed as accumulation at G2/M phase at 0.9 uM after 12 hrs by propidium iodide staining based flow cytometric method (reference value: 5.43 to 13.68%); type: functional

**Q.** How did the Activity (MCF7 [1]) turn out when `COc1cc([C@@H]2c3cc4c(cc3[C@H](O)[C@H]3COC(=O)[C@H]23)OCO4)cc(OC)c1OC` [PODOFILOX] was run?
**A.** The Activity was 19.79%.

**Q.** What about the IC50 (MCF7 [2]) of the same compound?
**A.** The IC50 was 7.13 µM.

**Q.** And the Activity (MCF7 [3])?
**A.** The Activity was 26.78%.

**Q.** And the Activity (MCF7 [4])?
**A.** Its Activity is 45.4 - 47.67%.

**Q.** And the Activity (MCF7 [5])?
**A.** The Activity was 31.73%.

**Q.** What about the viability at 12 µM (MCF7 [6]) of the same compound?
**A.** The viability at 12 µM was 62.8%.

**Q.** And the Activity (MCF7 [7])?
**A.** The Activity was 20.81 - 27.26%.

**Q.** And the Activity (MCF7 [8])?
**A.** The Activity was 37.52%.

**Q.** And the Activity (MCF7 [9])?
**A.** Its Activity is 5.5%.

**Q.** What about the IC50 (A549) of the same compound?
**A.** Its IC50 is 9.34 µM.

**Q.** What about the IC50 (HeLa) of the same compound?
**A.** Its IC50 is 7.45 µM.

**Q.** And the Activity (MCF7 [10])?
**A.** Its Activity is 11.02%.

**Q.** What about the Activity (MCF7 [11]) of the same compound?
**A.** Its Activity is 6.65%.

**Q.** What about the Activity (MCF7 [12]) of the same compound?
**A.** The Activity was 47.97%.

**Q.** What about the viability at 4 µM (MCF7 [13]) of the same compound?
**A.** The viability at 4 µM was 79.4%.

**Q.** And the Activity (MCF7 [14])?
**A.** Its Activity is 30.75%.

**Q.** What about the Activity (MCF7 [15]) of the same compound?
**A.** Its Activity is 4.65%.

**Q.** And the Activity (MCF7 [16])?
**A.** Its Activity is 13.4%.

**Q.** What about the Activity (MCF7 [17]) of the same compound?
**A.** The Activity was 62.2%.

**Q.** And the Activity (MCF7 [18])?
**A.** The Activity was 2.34%.

**Q.** And the Activity (MCF7 [19])?
**A.** Its Activity is 8.17%.

**Q.** What about the Activity (MCF7 [20]) of the same compound?
**A.** The Activity was 29.49%.

**Q.** What about the Activity (MCF7 [21]) of the same compound?
**A.** The Activity was 8.61%.

**Q.** And the Activity (MCF7 [22])?
**A.** Its Activity is 10.5%.

**Q.** And the Activity (MCF7 [23])?
**A.** Its Activity is 12.4%.

**Q.** And the viability at 8 µM (MCF7 [24])?
**A.** The viability at 8 µM was 72.9%.

**Q.** What about the Activity (MCF7 [25]) of the same compound?
**A.** The Activity was 7.87%.

**Q.** And the IC50 (HepG2)?
**A.** The IC50 was 5.81 µM.

**Q.** What about the Activity (MCF7 [26]) of the same compound?
**A.** Its Activity is 40.17%.

**Q.** And the Activity (MCF7 [27])?
**A.** The Activity was 1.69%.

**Q.** And the Activity (MCF7 [28])?
**A.** The Activity was 30.34%.

**Q.** What about the IC50 (L02) of the same compound?
**A.** Its IC50 is 3.72 µM.

**Q.** What about the Activity (MCF7 [29]) of the same compound?
**A.** Its Activity is 29.63%.

**Q.** And the Activity (MCF7 [30])?
**A.** The Activity was 17.4%.

**Q.** And the viability at 2 µM (MCF7 [31])?
**A.** The viability at 2 µM was 84.2%.

**Q.** What about the Activity (MCF7 [32]) of the same compound?
**A.** The Activity was 10.1%.

**Q.** What about the Activity (MCF7 [33]) of the same compound?
**A.** The Activity was 27.34 - 31.52%.

**Q.** What about the Activity (MCF7 [34]) of the same compound?
**A.** The Activity was 22.4%.

**Q.** What about the Activity (MCF7 [35]) of the same compound?
**A.** Its Activity is 72.04%.
